According to ChEMBL document CHEMBL1157291, “Discovery of bacterial fatty acid synthase inhibitors from a Phoma species as antimicrobial agents using a new antisense-based strategy” (J Nat Prod, 2006):
Values after ≈ are worked out from the molar mass of the structure shown.

Experiments:
[1] = Inhibition of Staphylococcus aureus FAS2
In short: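 Partially purified S. aureus protein containing all FAS enzymes (1.26 µg) was preincubated 20 min at room temperature with serial dilutions of compound. Reactions were started with [2-14C]malonyl-CoA (4 µM final), run 90 min at 37 °C, stopped with perchloric acid, and read by scintillation in phospholipid-coated flash plates. IC50 was determined.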

Staphylococcus aureus [2] = test: Antimicrobial activity against Staphylococcus aureus RN450 transfected with plasmid SI-1941 bearing antisense to FabF assessed as drug level at which a zone formation after 18 hrs; format: functional
In short: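 Agar two-plate differential sensitivity assay: S. aureus RN450 carrying fabF antisense plasmid, with a vector-only control strain. Overnight LB cultures with 34 µg/mL chloramphenicol at 37 °C were inoculated 1:1000 (of OD 3.0) into LB agar with 0.2% glucose and 15 µg/mL chloramphenicol, plus 50 mM xylose for the antisense strain only. Samples were added to wells and incubated 18 h at 37 °C. MDC is the lowest 2-fold dilution giving a zone in the sensitive strain with a 5 mm zone differential over the control strain.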

Staphylococcus aureus [3] = test: Antimicrobial activity against Staphylococcus aureus MB2865 after 20 hrs; format: functional
In short: (§1)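 MIC determination: cells inoculated at 10^5 CFU/mL, incubated at 37 °C for 20 h with 2-fold serial dilutions of compound in growth medium; MIC taken as lowest concentration inhibiting growth.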

Staphylococcus aureus [4] = test: Antimicrobial activity against methicillin-resistant Staphylococcus aureus COL after 20 hrs; format: functional; in short: as §1
Escherichia coli [5] = test: Antimicrobial activity against envA transfected Escherichia coli after 20 hrs; format: functional
In short: (§2)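 Broth MIC: cells at 10^5 CFU/mL were incubated at 37 °C for 20 h with 2-fold serial dilutions of compound in growth medium. The MIC was taken as the lowest concentration inhibiting growth.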

Enterococcus faecalis = test: Antimicrobial activity against vancomycin-sensitive Enterococcus faecalis CL8516 after 20 hrs; format: functional; in short: as §2
Enterococcus faecium = test: Antimicrobial activity against vancomycin-resistant Enterococcus faecium CL5791 after 20 hrs; format: functional; in short: as §1
Escherichia coli [6] = test: Antimicrobial activity against wild type Escherichia coli after 20 hrs; format: functional; in short: as §2

Row | Structure (SMILES) | IC50 [1] [µg/mL] | Activity (Staphylococcus aureus [2]) [µg/mL] | MIC (Staphylococcus aureus [3]) [µg/mL] | MIC (Staphylococcus aureus [4]) [µg/mL] | MIC (Escherichia coli [5]) [µg/mL] | MIC (Enterococcus faecalis) [µg/mL] | MIC (Enterococcus faecium) [µg/mL] | MIC (Escherichia coli [6]) [µg/mL]
1 | C/C=C/C/C=C/CCC(=O)[C@H]1O[C@H]1C(N)=O [CERULENIN] | 1.5 (≈ 6.72 µM) | 32 | 64 (≈ 287 µM) |  |  |  |  | 
2 | CCC(O)C#CC#CC=C=CCCCCC(=O)O (configuration not stated) [PHOMALLENIC ACID A] | 22 (≈ 89.3 µM) | 0.63 | 250 (≈ 1010 µM) | 250 (≈ 1010 µM) | 31.3 (≈ 127 µM) | > 250 | > 250 | > 250
3 | CCCC#CC#CC=C=CCCCCCCC(=O)O [PHOMALLENIC ACID B] | 3.4 (≈ 13.2 µM) | 0.31 | 7.8 (≈ 30.2 µM) | 12.5 (≈ 48.4 µM) | 25 (≈ 96.8 µM) | > 100 | > 100 | > 100
4 | CCCC#CC#CC=C=CCCCCCCCC(=O)O [PHOMALLENIC ACID C] | 0.77 (≈ 2.83 µM) | 0.15 | 3.9 (≈ 14.3 µM) | 3.9 (≈ 14.3 µM) | 12.5 (≈ 45.9 µM) | > 100 | > 100 | > 100
5 | C=C/C(C)=C/[C@@]1(C)SC(=O)C(C)=C1O [THIOLACTOMYCIN] |  |  |  | 64 (≈ 304 µM) | > 250 | > 250 | > 250 | > 250
